In ChEMBL document CHEMBL1150419, “Structure-activity relationships of a peptide inhibitor of the human FcRn:human IgG interaction” (Bioorg Med Chem, 2008):

target: T1, IgG receptor FcRn large subunit p51 (Homo sapiens, UniProt P55899); assay: Binding affinity to human FcRn at pH 6 by surface plasmon resonance assay
How it was run: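 Soluble human FcRn coupled to the dextran surface of a CM5 chip; peptide dilutions flowed over the chip. The equilibrium response at each dilution was plotted against concentration and fitted to a steady-state affinity model to give Kd.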

T1 sequence (P55899 whole entry): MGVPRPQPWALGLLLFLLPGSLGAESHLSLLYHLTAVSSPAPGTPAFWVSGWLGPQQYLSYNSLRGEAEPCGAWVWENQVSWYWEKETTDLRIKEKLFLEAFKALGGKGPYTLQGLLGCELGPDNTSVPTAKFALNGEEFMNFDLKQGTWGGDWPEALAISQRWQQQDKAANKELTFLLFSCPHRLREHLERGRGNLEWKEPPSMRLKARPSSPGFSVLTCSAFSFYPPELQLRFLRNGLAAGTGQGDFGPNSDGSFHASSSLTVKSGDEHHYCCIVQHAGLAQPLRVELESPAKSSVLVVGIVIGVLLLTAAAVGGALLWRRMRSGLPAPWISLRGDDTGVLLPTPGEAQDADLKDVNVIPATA

| Kd [µM] | Compound |
| --- | --- |
| 2 | CC(C)C[C@H](NC(=O)CNC(=O)CN(C)C(=O)[C@H](Cc1ccccc1)NC(=O)[C@H](Cc1cnc[nH]1)NC(=O)CNC(=O)[C@@H](NC(=O)[C@@H](NC(=O)[C@H](Cc1ccccc1)NC(=O)[C@H](CCCN=C(N)N)NC(=O)[C@@H](N)CCC(N)=O)C(C)(C)S)[C@@H](C)O)C(=O)N[C@@H](Cc1ccc(O)cc1)C(=O)N1CCC[C@H]1C(=O)N[C@@H](CS)C(=O)N[C@@H](CC(N)=O)C(=O)NCC(=O)N1CCC[C@H]1C(=O)O |
| 84 | CC(C)C[C@H](NC(=O)CNC(=O)CNC(=O)[C@H](Cc1ccc([N+](=O)[O-])cc1)NC(=O)[C@H](Cc1cnc[nH]1)NC(=O)CNC(=O)[C@@H](NC(=O)[C@@H](NC(=O)[C@H](Cc1ccccc1)NC(=O)[C@H](CCCN=C(N)N)NC(=O)[C@@H](N)CCC(N)=O)C(C)(C)S)[C@@H](C)O)C(=O)N[C@@H](Cc1ccc(O)cc1)C(=O)N1CCC[C@H]1C(=O)N[C@@H](CS)C(=O)N[C@@H](CC(N)=O)C(=O)NCC(=O)N1CCC[C@H]1C(=O)O |
| 2 | CC(C)C[C@H](NC(=O)[C@@H](Cc1cnc[nH]1)NC(=O)CNC(=O)[C@H](Cc1ccccc1)NC(=O)[C@H](Cc1cnc[nH]1)NC(=O)CNC(=O)[C@@H](NC(=O)[C@@H](NC(=O)[C@H](Cc1ccccc1)NC(=O)[C@H](CCCN=C(N)N)NC(=O)[C@@H](N)CCC(N)=O)C(C)(C)S)[C@@H](C)O)C(=O)N[C@@H](Cc1ccc(O)cc1)C(=O)N1CCC[C@H]1C(=O)N[C@@H](CS)C(=O)N[C@@H](CC(N)=O)C(=O)NCC(=O)N1CCC[C@H]1C(=O)O |
| 0.58 | CC(C)C[C@H](NC(=O)CNC(=O)[C@@H](CC(=O)O)NC(=O)[C@H](Cc1ccccc1)NC(=O)[C@H](Cc1cnc[nH]1)NC(=O)CNC(=O)[C@@H](NC(=O)[C@@H](NC(=O)[C@H](Cc1ccccc1)NC(=O)[C@H](CCCN=C(N)N)NC(=O)[C@@H](N)CCC(N)=O)C(C)(C)S)[C@@H](C)O)C(=O)N[C@@H](Cc1ccc(O)cc1)C(=O)N1CCC[C@H]1C(=O)N[C@@H](CS)C(=O)N[C@@H](CC(N)=O)C(=O)NCC(=O)N1CCC[C@H]1C(=O)O |
| > 250 | CC(C)C[C@@H](NC(=O)CNC(=O)CNC(=O)[C@@H](Cc1ccccc1)NC(=O)[C@H](Cc1cnc[nH]1)NC(=O)CNC(=O)[C@@H](NC(=O)[C@H](NC(=O)[C@H](Cc1ccccc1)NC(=O)[C@H](CCCNC(=N)N)NC(=O)[C@@H](N)CCC(N)=O)C(C)(C)S)[C@@H](C)O)C(=O)N[C@@H](Cc1ccc(O)cc1)C(=O)N1CCC[C@H]1C(=O)N[C@H](CS)C(=O)N[C@@H](CC(N)=O)C(=O)NCC(=O)N1CCC[C@H]1C(=O)O |
| > 250 | CC(C)C[C@H](NC(=O)CNC(=O)CNC(=O)[C@H](Cc1ccccc1)NC(=O)[C@H](Cc1cnc[nH]1)NC(=O)CNC(=O)[C@@H](NC(=O)[C@H](NC(=O)[C@H](Cc1ccccc1)NC(=O)[C@H](CCCNC(=N)N)NC(=O)[C@@H](N)CCC(N)=O)C(C)(C)S)[C@@H](C)O)C(=O)N[C@H](Cc1ccc(O)cc1)C(=O)N1CCC[C@H]1C(=O)N[C@H](CS)C(=O)N[C@@H](CC(N)=O)C(=O)NCC(=O)N1CCC[C@H]1C(=O)O |
| 0.2 | Cc1ccc(C[C@H](NC(=O)[C@H](Cc2cnc[nH]2)NC(=O)CNC(=O)[C@@H](NC(=O)[C@@H](NC(=O)[C@H](Cc2ccccc2)NC(=O)[C@H](CCCN=C(N)N)NC(=O)[C@@H](N)CCC(N)=O)C(C)(C)S)[C@@H](C)O)C(=O)NCC(=O)NCC(=O)N[C@@H](CC(C)C)C(=O)N[C@@H](Cc2ccc(O)cc2)C(=O)N2CCC[C@H]2C(=O)N[C@@H](CS)C(=O)N[C@@H](CC(N)=O)C(=O)NCC(=O)N2CCC[C@H]2C(=O)O)cc1 |

The remaining lines, values behind:

| Compound | Kd [µM] |
| --- | --- |
| CC(C)C[C@H](NC(=O)CNC(=O)CNC(=O)[C@H](Cc1ccccc1)NC(=O)[C@H](Cc1cnc[nH]1)NC(=O)CNC(=O)[C@@H](NC(=O)[C@H](CS)NC(=O)[C@H](Cc1ccccc1)NC(=O)[C@H](CCCNC(=N)N)NC(=O)[C@@H](N)CCC(N)=O)[C@@H](C)O)C(=O)N[C@@H](Cc1ccc(O)cc1)C(=O)N1CCC[C@H]1C(=O)N[C@@H](CS)C(=O)N[C@@H](CC(N)=O)C(N)=O | 6.1 |
| CC(C)C[C@H](NC(=O)CN(C)C(=O)[C@@H](C)NC(=O)[C@H](Cc1ccccc1)NC(=O)[C@H](Cc1cnc[nH]1)NC(=O)CNC(=O)[C@@H](NC(=O)[C@@H](NC(=O)[C@H](Cc1ccccc1)NC(=O)[C@H](CCCNC(=N)N)NC(=O)[C@@H](N)CCC(N)=O)C(C)(C)S)[C@@H](C)O)C(=O)N[C@@H](Cc1ccc(O)cc1)C(=O)N1CCC[C@H]1C(=O)N[C@@H](CS)C(=O)N[C@@H](CC(N)=O)C(=O)NCC(=O)N1CCC[C@H]1C(=O)O | 0.19 |

target: T1, IgG receptor FcRn large subunit p51; assay: Inhibition of human IgG binding to soluble human FcRn by ELISA
How it was run: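 Biotinylated soluble human FcRn immobilized on neutravidin plates, incubated with hIgG (3 nM, constant) and peptide at varying concentrations for 2 h at 37 °C. After washing, bound hIgG detected with peroxidase-conjugated hIgG-specific Fab fragments.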

| IC50 [µM] | Compound |
| --- | --- |
| 3.7 | CC(C)C[C@H](NC(=O)[C@H]1CCCN1C(=O)[C@@H](C)NC(=O)[C@H](Cc1ccccc1)NC(=O)[C@H](Cc1cnc[nH]1)NC(=O)CNC(=O)[C@@H](NC(=O)[C@@H](NC(=O)[C@H](Cc1ccccc1)NC(=O)[C@H](CCCN=C(N)N)NC(=O)[C@@H](N)CCC(N)=O)C(C)(C)S)[C@@H](C)O)C(=O)N[C@@H](Cc1ccc(O)cc1)C(=O)N1CCC[C@H]1C(=O)N[C@@H](CS)C(=O)N[C@@H](CC(N)=O)C(=O)NCC(=O)N1CCC[C@H]1C(=O)O |
| 57 | CC(C)C[C@H](NC(=O)c1cccc(CNC(=O)[C@H](Cc2ccccc2)NC(=O)[C@H](Cc2cnc[nH]2)NC(=O)CNC(=O)[C@@H](NC(=O)[C@@H](NC(=O)[C@H](Cc2ccccc2)NC(=O)[C@@H](N)CCCN=C(N)N)C(C)(C)S)[C@@H](C)O)c1)C(=O)N[C@@H](Cc1ccc(O)cc1)C(=O)N1CCC[C@H]1C(=O)N[C@@H](CS)C(=O)O |
| 5 | CC(C)C[C@H](NC(=O)CNC(=O)[C@H]1CCCN1C(=O)[C@H](Cc1ccccc1)NC(=O)[C@H](Cc1cnc[nH]1)NC(=O)CNC(=O)[C@@H](NC(=O)[C@@H](NC(=O)[C@H](Cc1ccccc1)NC(=O)[C@H](CCCN=C(N)N)NC(=O)[C@@H](N)CCC(N)=O)C(C)(C)S)[C@@H](C)O)C(=O)N[C@@H](Cc1ccc(O)cc1)C(=O)N1CCC[C@H]1C(=O)N[C@@H](CS)C(=O)N[C@@H](CC(N)=O)C(=O)NCC(=O)N1CCC[C@H]1C(=O)O |
| 2.2 | CC(C)C[C@H](NC(=O)[C@H]1CS[C@@H]2CC[C@@H](NC(=O)[C@H](Cc3ccccc3)NC(=O)[C@H](Cc3cnc[nH]3)NC(=O)CNC(=O)[C@@H](NC(=O)[C@H](NC(=O)[C@H](Cc3ccccc3)NC(=O)[C@@H](N)CCCN=C(N)N)C(C)(C)S)[C@@H](C)O)C(=O)N12)C(=O)N[C@@H](Cc1ccc(O)cc1)C(=O)N1CCC[C@H]1C(=O)N[C@@H](CS)C(=O)O |
| 32 | CC(C)C[C@H](NC(=O)CNC(=O)CNC(=O)[C@H](Cc1ccccc1)NC(=O)[C@H](Cc1cnc[nH]1)NC(=O)CNC(=O)[C@@H](NC(=O)[C@H](CC(=O)O)NC(=O)[C@H](Cc1ccccc1)NC(=O)[C@H](CCCN=C(N)N)NC(=O)[C@@H](N)CCC(N)=O)[C@@H](C)O)C(=O)N[C@@H](Cc1ccc(O)cc1)C(=O)N1CCC[C@H]1C(=O)N[C@@H](CN)C(=O)N[C@@H](CC(N)=O)C(=O)NCC(=O)N1CCC[C@H]1C(=O)O |
| 60 | CC(C)C[C@H](NC(=O)CNC(=O)CNC(=O)[C@H](Cc1ccccc1)NC(=O)[C@H](Cc1cnc[nH]1)NC(=O)CNC(=O)[C@@H](NC(=O)[C@H](CCCCN)NC(=O)[C@H](Cc1ccccc1)NC(=O)[C@H](CCCNC(=N)N)NC(=O)[C@@H](N)CCC(N)=O)[C@@H](C)O)C(=O)N[C@@H](Cc1ccc(O)cc1)C(=O)N1CCC[C@H]1C(=O)N[C@@H](CC(=O)O)C(=O)N[C@@H](CC(N)=O)C(=O)NCC(=O)N1CCC[C@H]1C(=O)O |
| 57 | CC(C)C[C@H](NC(=O)[C@@H](C)NC(=O)CNC(=O)[C@H](Cc1ccccc1)NC(=O)[C@H](Cc1cnc[nH]1)NC(=O)CNC(=O)[C@@H](NC(=O)[C@H](CS)NC(=O)[C@H](Cc1ccccc1)NC(=O)[C@H](CCCN=C(N)N)NC(=O)[C@@H](N)CCC(N)=O)[C@@H](C)O)C(=O)N[C@@H](Cc1ccc(O)cc1)C(=O)N1CCC[C@H]1C(=O)N[C@@H](CS)C(=O)N[C@@H](CC(N)=O)C(=O)NCC(=O)N1CCC[C@H]1C(=O)O |
| 19 | CC(C)C[C@@H](C(=O)N[C@@H](Cc1ccc(O)cc1)C(=O)N1CCC[C@H]1C(=O)N[C@@H](CS)C(=O)O)N1CC[C@H](NC(=O)CNC(=O)[C@H](Cc2ccccc2)NC(=O)[C@H](Cc2cnc[nH]2)NC(=O)CNC(=O)[C@@H](NC(=O)[C@@H](NC(=O)[C@H](Cc2ccccc2)NC(=O)[C@@H](N)CCCNC(=N)N)C(C)(C)S)[C@@H](C)O)C1=O |
| 120 | CC(C)C[C@H](NC(=O)CNC(=O)CNC(=O)[C@H](Cc1ccccc1)NC(=O)[C@H](Cc1cnc[nH]1)NC(=O)CNC(=O)[C@@H](NC(=O)[C@H](CN)NC(=O)[C@H](Cc1ccccc1)NC(=O)[C@H](CCCNC(=N)N)NC(=O)[C@@H](N)CCC(N)=O)[C@@H](C)O)C(=O)N[C@@H](Cc1ccc(O)cc1)C(=O)N1CCC[C@H]1C(=O)N[C@@H](CC(=O)O)C(=O)N[C@@H](CC(N)=O)C(=O)NCC(=O)N1CCC[C@H]1C(=O)O |
| 30 | CC(C)C[C@H](NC(=O)CNC(=O)CNC(=O)[C@H](Cc1ccccc1)NC(=O)[C@H](Cc1cnc[nH]1)NC(=O)CNC(=O)[C@@H](NC(=O)[C@H](CCCN)NC(=O)[C@H](Cc1ccccc1)NC(=O)[C@H](CCCNC(=N)N)NC(=O)[C@@H](N)CCC(N)=O)[C@@H](C)O)C(=O)N[C@@H](Cc1ccc(O)cc1)C(=O)N1CCC[C@H]1C(=O)N[C@@H](CCC(=O)O)C(=O)N[C@@H](CC(N)=O)C(=O)NCC(=O)N1CCC[C@H]1C(=O)O |
| 21 | CC(C)C[C@H](NC(=O)[C@H]1CCCN1C(=O)[C@H]1CCCN1C(=O)[C@H](Cc1ccccc1)NC(=O)[C@H](Cc1cnc[nH]1)NC(=O)CNC(=O)[C@@H](NC(=O)[C@@H](NC(=O)[C@H](Cc1ccccc1)NC(=O)[C@H](CCCNC(=N)N)NC(=O)[C@@H](N)CCC(N)=O)C(C)(C)S)[C@@H](C)O)C(=O)N[C@@H](Cc1ccc(O)cc1)C(=O)N1CCC[C@H]1C(=O)N[C@@H](CS)C(=O)N[C@@H](CC(N)=O)C(=O)NCC(=O)N1CCC[C@H]1C(=O)O |
| 2 | CC(C)C[C@H](NC(=O)CNC(=O)CNC(=O)[C@H](Cc1ccccc1)NC(=O)[C@H](Cc1cnc[nH]1)NC(=O)CNC(=O)[C@@H](NC(=O)[C@@H](NC(=O)[C@H](Cc1ccccc1)NC(=O)[C@H](CCCNC(=N)N)NC(=O)[C@@H](N)CCC(N)=O)C(C)(C)S)[C@@H](C)O)C(=O)N[C@@H](Cc1ccc(O)cc1)C(=O)N1CCC[C@H]1C(=O)N[C@@H](CCS)C(=O)N[C@@H](CC(N)=O)C(=O)NCC(=O)N1CCC[C@H]1C(=O)O |
